Data on 97 compounds can be found in ChEMBL document CHEMBL4513216, “Probing the Open Global Health Chemical Diversity Library for Multistage-Active Starting Points for Next-Generation Antimalarials” (ACS Infect Dis, 2020).

Each structure is given as a SMILES string.

This series in a line: Toxicity liver stage against HepG2, at 10uM. It is filed as cell-based. On the set-up: test concentration 10 uM, cell line HepG2-A16-CD81EGFP. The settings on record: human, HepG2-A16-CD81EGFP cells; read-out: INHIBITION
The method, boiled down: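 Uninfected HepG2-A16-CD81EGFP cells, 3 × 10^3 per well, 1536-well, plated on prespotted compound at 10 μM final, parasite-free screening media added to match infected plates; puromycin 10 μM positive, DMSO 0.5% negative; run in parallel with 48 h PbLuc assay at 37 °C, 5% CO2; viability by CellTiter-Glo luminescence, normalized to controls.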
As to `Cc1cc(C(=O)N2CCCC2)ccc1NCC(=O)N1CCOCC1`, the cytotoxicity at 10 µM is -5%. With `O=C(c1cocn1)N1CCC2(CC1)CC(Oc1ccccn1)CO2` (configuration not stated) the figure was 9.34%; with `CCN(Cc1ccoc1)C(C(N)=O)c1ccc(Br)cc1` (configuration not stated), -5.5%.

For `CCOc1ccc(C(=O)NC2CCN(c3ncccn3)CC2)cc1C`, the cytotoxicity at 10 µM is -10.1%.

For `Cn1ccnc1COc1ccc(CN2CCN(CCO)CC2)cc1`, the cytotoxicity at 10 µM is -10.2%. In the case of `CC(C)c1ccc(OCCC(=O)NCCC(=O)N(C)C)cc1`, the cytotoxicity at 10 µM was -4.37%. With `CC(C)CCNC(=O)c1ccc2c(=O)n(-c3ccccc3)cnc2c1` the figure was -4.65%; with `CC(C(=O)N1CCn2cncc2C1)N1CCCC1` (configuration not stated), 6.38%; with `Cc1csc(CNC(=O)N(C)Cc2ccc([S+](C)[O-])cc2)n1` (configuration not stated), 4.53%. In the case of `CS(=O)(=O)c1ccc(OCCNCc2c(F)cccc2F)cc1`, the cytotoxicity at 10 µM was -7.12%.

On to `CCN1CC2(CCNCC2)COc2ccccc2S1(=O)=O`, for which the cytotoxicity at 10 µM was -3.06%. Take `CC1N(CC2CC2)C(=O)COC12CCN(C(=O)c1ccno1)CC2` (configuration not stated): the cytotoxicity at 10 µM amounted to 0.104%.

For the compound `CCOCCNC(=O)c1cc(Br)c2c(c1)OCCO2`, the cytotoxicity at 10 µM was found to be 1.41%. Regarding `CCO[C@H]1C[C@@H](O)C12CCN(S(=O)(=O)c1ccccc1OC)CC2`, the cytotoxicity at 10 µM was 2.01%.

As to `CN(Cc1noc(C2CC2)n1)CC1CCN(CCO)CC1`, the cytotoxicity at 10 µM was -3.96%. With `COc1ccc(CCNC(=O)NC2CC(=O)N(c3ccccc3)C2)cc1` (configuration not stated), the cytotoxicity at 10 µM was -48%. For `COC(=O)[C@H]1CN(S(C)(=O)=O)CCN1S(C)(=O)=O`, the cytotoxicity at 10 µM is -1.37%. As to `CC(NC(=O)N1CCCN(Cc2cccs2)CC1)c1cccnc1` (configuration not stated), the cytotoxicity at 10 µM is -8.83%. As for `CCCS(=O)(=O)N1CC[C@H]2O[C@@H](c3nc(C)no3)CC[C@H]21`, the cytotoxicity at 10 µM is -2.48%.

Regarding `Cc1ccc(C)c(C(C(=O)O)N2CCCN(Cc3ccccn3)CC2)c1` (configuration not stated), the cytotoxicity at 10 µM is -15.6%.

Take `CC(c1nc(C2CC2)no1)N1CCN(CCS(C)(=O)=O)CC1` (configuration not stated): the cytotoxicity at 10 µM worked out at 7.41%. For `CCN(Cc1noc(CC(C)C)n1)Cc1cccc(F)c1O`, the cytotoxicity at 10 µM was -44%.

Regarding `CC(C)N(CC(N)=O)Cc1csc(COc2ccc(F)cc2)n1`, the cytotoxicity at 10 µM was found to be 33.9%. With `Cn1c(NCC(O)c2ccc(Cl)cc2)c(C#N)c(=O)n(C)c1=O` (configuration not stated) the figure was -3.27%.

Consider `COc1cccc(C(=O)C2CCCN(c3nccc(N)n3)C2)c1` (configuration not stated), for which the cytotoxicity at 10 µM was -1.82%.

In the case of `COC[C@@]12CCC[C@@H]1CN(C(=O)Cc1ccccn1)C2`, the cytotoxicity at 10 µM was -96.7%. With `Cc1nn(C(C)C)c(C)c1CN1CCN(C2CCCCC2)C(=O)C1` the figure was 6.63%. With `O=C(COc1ccccc1F)NCC(O)(c1ccccc1)C1CC1` (configuration not stated) the figure was -3.68%; with `Cc1cc(CNC2(c3ccccc3)CCCCC2)no1`, 2.94%.

As to `CS(=O)(=O)c1ccc(CNC(=O)N2CCC(C(N)=O)C2)cc1` (configuration not stated), the cytotoxicity at 10 µM was -8.03%.

Consider `CC1CN(C)CCN1C(=O)NCCCn1ccnc1` (configuration not stated), for which the cytotoxicity at 10 µM was -45.5%. For the compound `Cc1cc(NC(=O)CNC2CCc3nc(C(C)C)nn3C2)no1` (configuration not stated), the cytotoxicity at 10 µM is -3.87%. Turning to `COc1ccc(COCC(=O)N2CCC(c3nncn3C)CC2)cc1`, the cytotoxicity at 10 µM amounted to 4.9%. As to `CCCSCC(=O)N1CCN(c2ccc(OC)cc2)CC1C` (configuration not stated), the cytotoxicity at 10 µM was -166%. As for `FC(F)(F)C1CCCn2c(CNCc3ccco3)nnc21` (configuration not stated), the figure is -9.5%; as for `COc1cc(-c2n[nH]c(CC#N)n2)cc(OC)c1OC`, -175%. On to `Cc1cnc(NC(=O)N2CCOCC2)s1`, for which the cytotoxicity at 10 µM is -1.14%. In the case of `CCOc1ccc(C(F)(F)F)cc1NCc1cc(C)on1`, the cytotoxicity at 10 µM was -49.3%. As for `O=C1COC2(CCN(Cc3cccnc3)CC2)CN1`, the cytotoxicity at 10 µM turned out to be 2.78%. As for `CN1CCc2nnc(C3CCCN3S(=O)(=O)c3ccc(F)cc3)n2CC1` (configuration not stated), the figure is -0.594%. Turning to `Cc1cnccc1CN(C)C(=O)c1ccc(Cn2cnnn2)cc1`, the cytotoxicity at 10 µM came to 8.15%.

On to `O=C(N1CCOCC1CO)C1(c2cccs2)CCCC1` (configuration not stated), for which the cytotoxicity at 10 µM turned out to be 0.161%.

As to `CCOC(=O)N1CCN(C(=O)CCn2cccc2)CC1`, the cytotoxicity at 10 µM worked out at 5.62%. As to `Cn1ncc2c(=O)[nH]c(CN3CCCC3Cc3ccc(F)cc3)nc21` (configuration not stated), the cytotoxicity at 10 µM is 0.301%.

On to `Cc1cc(C)c2c(OCC(=O)N(C)CC(=O)NC(C)C)nn(C)c2n1`, for which the cytotoxicity at 10 µM came to 1.28%. For `Cc1cccc(-c2nc(CN3CCCC3Cn3cc(C)cn3)no2)c1` (configuration not stated), the cytotoxicity at 10 µM is -1.82%. With `CC(C(=O)NCc1ccc(F)cc1)N(C)CCN1CCOCC1` (configuration not stated) the figure was 0.247%. As to `O=c1nc(CNc2ccccc2)[nH]n1Cc1ccccc1`, the cytotoxicity at 10 µM turned out to be 4.13%. For the compound `O=C(O)c1ccnc(-c2ccnc(NCCc3nc4c(s3)CCC4)n2)c1`, the cytotoxicity at 10 µM was -4.23%. Regarding `CCN(CC)S(=O)(=O)N(CC)Cc1ccc2c(c1)OCCO2`, the cytotoxicity at 10 µM is 4.66%. As for `CCN1CCCC(C)(C(=O)NCCc2n[nH]c(=O)[nH]2)C1` (configuration not stated), the figure is -1.76%; as for `CC(C)N1CCCC2(CCN(C(=O)CCCn3cccn3)C2)C1=O` (configuration not stated), 0.264%.

With `CC(=O)c1cc(CN2C[C@@H]3CC[C@H]2CN(S(C)(=O)=O)C3)cs1`, the cytotoxicity at 10 µM stood at 8.35%. With `O=C(NC1CC1)c1ccnc(N2CCOC(c3ccc(Cl)c(Cl)c3)C2)c1` (configuration not stated) the figure was 14%; with `Cc1cccc2c1nc1n2[C@@H](CNC(=O)c2cnccn2)COC1`, 6.54%. For `CO[C@@H]1CC[C@@H](NS(=O)(=O)c2cn(C)nc2C)[C@H]1O`, the cytotoxicity at 10 µM is -3.11%. As for `CN(C)[C@@H]1CN(C(=O)Cc2ccsc2)[C@@H]2CCCO[C@H]12`, the figure is 3.08%; as for `CN(C)CC1CN(CC(=O)N2CCc3ccccc32)CCO1` (configuration not stated), -1.61%. Consider `Cc1nn(C)c(C)c1NC(=O)CNc1ccc(F)c(C(F)(F)F)c1`, for which the cytotoxicity at 10 µM is 0.0371%. In the case of `CCN(Cc1c(F)cccc1F)C(=O)c1ccncc1O`, the cytotoxicity at 10 µM is -1.22%. As for `Cc1cnn(CCNCC(O)COc2ccc(C#N)cc2)c1` (configuration not stated), the cytotoxicity at 10 µM is -11.9%.

Consider `CC(CCn1cccn1)Nc1ccc(-c2nccn2C)nn1` (configuration not stated), for which the cytotoxicity at 10 µM was determined as 1.39%. Take `CCN(CC)C(=O)N1CCN(C2=NCC(C)S2)CC1` (configuration not stated): the cytotoxicity at 10 µM was -148%. Regarding `CN(Cc1ncnn1C)C(=O)CCCn1ccc2cc(Cl)ccc21`, the cytotoxicity at 10 µM was found to be 14.7%.

`c1cnnc(-c2noc(CCN3CCCO3)n2)c1`: the cytotoxicity at 10 µM is -3.61%. `CC(C)(C)c1nc(NS(=O)(=O)c2cccc(F)c2)no1`: the cytotoxicity at 10 µM was -10.8%. On to `COc1ccc(NC(=O)CCN2CC=C(c3cnn(C)c3)CC2)c(C)c1`, for which the cytotoxicity at 10 µM is -4.08%. As for `O=C1COc2cc(C(=O)NS(=O)(=O)c3cccc(Cl)c3)ccc2N1`, the cytotoxicity at 10 µM is -4.01%. As for `CC(=O)NC1CCCN(Cc2ccc(OCc3ccccn3)cc2)C1` (configuration not stated), the figure is 1.41%; as for `O=C(c1ccccc1)N1CCC[C@]2(C[C@@H](Oc3ncccc3F)CO2)C1`, -1.78%. With `Cc1cccc(CN2C[C@@H]3OCCN(S(=O)(=O)N(C)C)[C@@H]3C2)n1`, the cytotoxicity at 10 µM was 11.2%. Consider `O=C(CN1C=Nc2ccccc2S1(=O)=O)NCCc1cccs1`, for which the cytotoxicity at 10 µM is -8.55%.

As to `CCOCC(O)CN1CCN(C(=O)c2ccccc2F)CC1` (configuration not stated), the cytotoxicity at 10 µM was -2.15%.

Regarding `CC(=O)Nc1sc2c(c1C(=O)O)CCc1ccccc1-2`, the cytotoxicity at 10 µM stood at 0.513%. With `N#Cc1cccc(CN2CC[C@@H]3[C@@H]2CC(=O)N3Cc2cccnc2)c1` the figure was 5.2%. For `CN(C)c1cc2c(nn1)CCN(C(=O)c1cc3ccccc3o1)C2`, the cytotoxicity at 10 µM is -5.39%.

With `Cc1cnn(CCCn2ncc(N3CCC(CN)C3)cc2=O)c1` (configuration not stated), the cytotoxicity at 10 µM is -48.2%. Consider `Cc1nn(C)c2cnn(CC(=O)NCc3ccccc3F)c12`, for which the cytotoxicity at 10 µM was determined as 7.8%. With `Fc1ccccc1OC1CCN(CCn2cc3ccccc3n2)CC1`, the cytotoxicity at 10 µM is 9.25%. As for `Cc1ccc(S(=O)(=O)N2CCN(CCC#N)CC2)s1`, the figure is -10.8%; as for `OC1(CN(Cc2cccnc2)C2CCCCC2)CNCCOC1` (configuration not stated), -21%; as for `COCCN(Cc1coc(-c2ccc(OC)cc2)n1)C1CC1`, 2.1%. `CNC(=O)c1cccc(C2CNCCN2C(=O)c2cccc(F)c2)c1` (configuration not stated): the cytotoxicity at 10 µM was -7.9%. `CC(NC(=O)CCc1nc(-c2nnc[nH]2)no1)c1ccc(F)cc1F` (configuration not stated): the cytotoxicity at 10 µM was -2.05%. Turning to `Cc1ccc2c(n1)N(CC1CC1)CCN(Cc1cnn(C)c1)C2`, the cytotoxicity at 10 µM was -2.91%.

With `CC(c1cccc(-c2nccn2CCc2ccccn2)c1)N(C)C` (configuration not stated), the cytotoxicity at 10 µM was found to be 7.62%. Regarding `CCN1CC2(CCC1=O)CCN(Cc1nncn1C)CC2`, the cytotoxicity at 10 µM was determined as 4.46%. For the compound `Cc1nnc(CN2CCCC(c3noc(C4CC4)n3)C2)o1` (configuration not stated), the cytotoxicity at 10 µM is -16%.

As to `COCc1ccc(C(=O)N2CCCN(C(=O)OCC(C)C)CC2)cc1`, the cytotoxicity at 10 µM is 13.4%. `CCN(CC)Cc1cc(=O)n2c(n1)CN(C(=O)c1ccnnc1)CCC2`: the cytotoxicity at 10 µM stood at 6.66%. With `COc1ccc(S(=O)(=O)NCCC(O)c2cc(C)oc2C)c(C)c1` (configuration not stated), the cytotoxicity at 10 µM was -0.165%. For the compound `O=S(=O)(CCO)Cc1ccc(OC(F)F)cc1`, the cytotoxicity at 10 µM is -2.88%. For the compound `COCCn1ccnc1CN(Cc1ccccn1)Cc1sccc1C`, the cytotoxicity at 10 µM was found to be 2.16%. `Cc1nnc(NC(=O)CN2CCc3nn(C)c(=O)cc3C2)s1`: the cytotoxicity at 10 µM was -6.18%. In the case of `OCC1CCCN1c1cc(NCCNc2cccnn2)ncn1` (configuration not stated), the cytotoxicity at 10 µM was determined as 18.5%. With `CCN(Cc1ccc(Cl)s1)S(=O)(=O)CCOC`, the cytotoxicity at 10 µM came to 12.1%. Consider `CO[C@H]1CCN(Cc2cnn(C)c2)[C@@H]2CN(Cc3ccncc3)C[C@H]12`, for which the cytotoxicity at 10 µM was determined as 2.29%.
